Calls of active or inactive are those of the source. The rule behind the calls is not given here.
What was measured:
[1] = system: SK-MEL-2; experiment: Cytotoxicity against human SK-MEL-2 cells after 48 hrs by sulforhodamine B assay; assay type: functional; conditions: SK-MEL-2, 48 h
Summary of the method: (§1)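 Run by the NCI 60-cell-line screen. A one-dose pre-test was done first, followed by the main test over a 5-log dose range (10^-4 to 10^-8 M). Results are reported as log molar GI50 (50% net growth inhibition), TGI (total growth inhibition) and LC50 (50% net cell death), with mean-graph midpoints across all lines.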

[2] = system: OVCAR-5; experiment: Cytotoxicity against human OVCAR5 cells after 48 hrs by sulforhodamine B assay; assay type: functional; conditions: OVCAR-5, 48 h; summary of the method: as §1
[3] = system: MDA-MB-231; experiment: Cytotoxicity against human MDA-MB-231 cells after 48 hrs by sulforhodamine B assay; assay type: functional; conditions: MDA-MB-231, 48 h; summary of the method: as §1
[4] = Cytotoxicity against human […] cells after 48 hrs by sulforhodamine B assay; assay type: functional; summary of the method: as §1
[5] = system: PC-3; experiment: Cytotoxicity against human PC3 cells after 48 hrs by sulforhodamine B assay; assay type: functional; conditions: PC-3, 48 h
Summary of the method: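 Cells were grown in RPMI 1640 with 10% FBS and 2 mM L-glutamine, plated at densities set by doubling time, and pre-incubated 24 h at 37 °C, 5% CO2. Drugs were tested at 0.1, 1, 10 and 100 µM in triplicate wells for 48 h continuous exposure. Cells were fixed with 10% TCA (final) and stained with 0.4% SRB. A540 was read against a 690 nm reference, and percent growth was calculated relative to control. Experiments were repeated three times.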

[6] = system: NCI/ADR-RES; experiment: Cytotoxicity against human NCI/ADR-RES cells after 48 hrs by sulforhodamine B assay; assay type: functional; summary of the method: as §1
[7] = system: OVCAR-3; experiment: Cytotoxicity against human OVCAR3 cells after 48 hrs by sulforhodamine B assay; assay type: functional; conditions: OVCAR-3, 48 h; summary of the method: as §1
[8] = system: K562; experiment: Cytotoxicity against human K562 cells after 48 hrs by sulforhodamine B assay; assay type: functional; conditions: K562, 48 h; summary of the method: as §1
[9] = system: MOLT-4; experiment: Cytotoxicity against human MOLT4 cells after 48 hrs by sulforhodamine B assay; assay type: functional; conditions: MOLT-4, 48 h; summary of the method: as §1
[10] = system: UO-31; experiment: Cytotoxicity against human UO31 cells after 48 hrs by sulforhodamine B assay; assay type: functional; conditions: UO-31, 48 h
Summary of the method: (§2)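 NCI 60-cell-line panel screen of human tumor lines: a one-dose pre-test, then the main test over a 5-log range (10^-4–10^-8 M). GI50, TGI and LC50 are reported as log molar concentrations for 50% net growth inhibition, total growth inhibition and 50% net cell death. Mean graph midpoints are also calculated.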

[11] = system: NCI-H226; experiment: Cytotoxicity against human NCI-H226 cells after 48 hrs by sulforhodamine B assay; assay type: functional; conditions: NCI-H226, 48 h; summary of the method: as §1
[12] = system: U-251; experiment: Cytotoxicity against human U251 cells after 48 hrs by sulforhodamine B assay; assay type: functional; conditions: U-251, 48 h; summary of the method: as §2
[13] = system: LOX IMVI; experiment: Cytotoxicity against human LOXIMVI cells after 48 hrs by sulforhodamine B assay; assay type: functional; summary of the method: as §1
[14] = system: HL-60(TB); experiment: Cytotoxicity against human HL-60(TB) cells after 48 hrs by sulforhodamine B assay; assay type: functional; conditions: HL-60, 48 h
Summary of the method: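 Run by the NCI 60 human tumour cell line screen. A one-dose pre-test across sixty lines came first. The main test then used a 5-log dose range (10^-4–10^-8 M). Values derived per cell line were GI50 (log molar concentration for 50% net growth inhibition), TGI (total growth inhibition) and LC50 (50% net cell death).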

[15] = system: SR; experiment: Cytotoxicity against human SR cells after 48 hrs by sulforhodamine B assay; assay type: functional; summary of the method: as §2
[16] = system: SF-295; experiment: Cytotoxicity against human SF295 cells after 48 hrs by sulforhodamine B assay; assay type: functional; conditions: SF-295, 48 h; summary of the method: as §1
[17] = system: NCI-H460; experiment: Cytotoxicity against human NCI-H460 cells after 48 hrs by sulforhodamine B assay; assay type: functional; conditions: NCI-H460, 48 h; summary of the method: as §1
[18] = system: MCF7; experiment: Induction of apoptosis in human MCF7 cells assessed as increase of cleaved PARP level at 5 uM after 24 hrs by Western blotting; assay type: functional, cell-based
Summary of the method: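 MCF-7 cells, kept in DMEM with 10% fetal calf serum at 37 °C under 5% CO2, treated 24 h. Lysis in ice-cold RIPA with protease inhibitors; Bradford quantitation; 30 µg protein per lane on 12% SDS-PAGE, then PVDF. Primary antibodies (1:500) at 4 °C overnight; HRP secondary (1:2000); chemiluminescence detection; β-actin loading control.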

[19] = system: SK-MEL-28; experiment: Cytotoxicity against human SK-MEL-28 cells after 48 hrs by sulforhodamine B assay; assay type: functional; conditions: SK-MEL-28, 48 h; summary of the method: as §1
[20] = system: SNB-19; experiment: Cytotoxicity against human SNB19 cells after 48 hrs by sulforhodamine B assay; assay type: functional; conditions: SNB-19, 48 h; summary of the method: as §2
[21] = system: MCF7; experiment: Cell cycle arrest in human MCF7 cells assessed as accumulation at G2/M phase at 5 uM after 24 hrs using propidium iodide staining by flow cytometry relative to control; assay type: functional
Summary of the method: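 MCF-7 cells were seeded at 5×10^5 per 60 mm dish and grown 24 h. They were then exposed to 5 uM compound for a further 24 h, with untreated control cells alongside. Cells were trypsinised, fixed in ice-cold 70% ethanol (4 °C, 30 min), treated with 1 mg/ml RNase A (37 °C, 30 min) and stained with propidium iodide/citrate/Triton solution. DNA content was read by flow cytometry on 20,000 events.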

[22] = Cytotoxicity against human Hs 578T cells after 48 hrs by sulforhodamine B assay; assay type: functional; summary of the method: as §1
[23] = system: NCI-H23; experiment: Cytotoxicity against human NCI-H23 cells after 48 hrs by sulforhodamine B assay; assay type: functional; conditions: NCI-H23, 48 h; summary of the method: as §1
[24] = system: SN12C; experiment: Cytotoxicity against human SN12C cells after 48 hrs by sulforhodamine B assay; assay type: functional; summary of the method: as §2
[25] = read-out: pLC50 (the source's name) (converted)

## COc1cc(C2NC(=O)c3ccccc3N2)ccc1OCCCCCOc1c(OC)cc(C2=NOC(c3cc(OC)c(OC)c(OC)c3)C2)cc1OC (stereo not drawn)
[1]
  GI50: 35.5 µM
[1]; [25]
  CC50: > 100 µM
[1]; read-out: pTGI
  TGI: > 100 µM
[2]
  GI50: 36.3 µM
[2]; [25]
  CC50: > 100 µM
[2]; read-out: pTGI
  TGI: > 100 µM
[3]
  GI50: 14.8 µM
[3]; [25]
  CC50: > 100 µM
[3]; read-out: pTGI
  TGI: > 100 µM
[4]
  GI50: 0.0851 µM
[4]; [25]
  CC50: > 100 µM
[4]; read-out: pTGI (converted)
  TGI: 2.29 µM
[5]
  LC50: > 100 µM
[5]; read-out: pGI50 (converted)
  GI50: 28.8 µM
[5]; read-out: pTGI
  TGI: > 100 µM
[6]
  GI50: 15.1 µM
[6]; [25]
  CC50: > 100 µM
[6]; read-out: pTGI
  TGI: > 100 µM
[7]
  GI50: 12.9 µM
[7]; [25]
  CC50: > 100 µM
[7]; read-out: pTGI (converted)
  TGI: 63.1 µM
[8]
  GI50: 0.501 µM
[8]; [25]
  CC50: > 100 µM
[8]; read-out: pTGI
  TGI: > 100 µM
[9]
  GI50: 0.479 µM
[9]; [25]
  CC50: > 100 µM
[9]; read-out: pTGI
  TGI: > 100 µM
[10]
  GI50: 10.7 µM
[10]; [25]
  CC50: > 100 µM
[10]; read-out: pTGI
  TGI: > 100 µM
[11]
  GI50: 3.39 µM
[11]; [25]
  CC50: > 100 µM
[11]; read-out: pTGI
  TGI: > 100 µM
[12]
  GI50: 15.1 µM
[12]; [25]
  CC50: > 100 µM
[12]; read-out: pTGI
  TGI: > 100 µM
[13]
  GI50: 14.1 µM
[13]; [25]
  CC50: > 100 µM
[13]; read-out: pTGI
  TGI: > 100 µM
[14]
  GI50: 11.2 µM
[14]; [25]
  CC50: > 100 µM
[14]; read-out: pTGI
  TGI: > 100 µM
[15]
  GI50: 0.955 µM
[15]; [25]
  CC50: > 100 µM
[15]; read-out: pTGI
  TGI: > 100 µM
[16]
  GI50: 0.398 µM
[16]; [25]
  CC50: > 100 µM
[16]; read-out: pTGI
  TGI: > 100 µM
[17]
  GI50: 13.5 µM
[17]; [25]
  CC50: > 100 µM
[17]; read-out: pTGI (converted)
  TGI: 60.3 µM
[18]
  Activity: Active
[19]
  GI50: 5.25 µM
[19]; [25]
  CC50: > 100 µM
[19]; read-out: pTGI
  TGI: > 100 µM
[20]
  GI50: 16.6 µM
[20]; [25]
  CC50: > 100 µM
[20]; read-out: pTGI
  TGI: > 100 µM
[21]
  Activity: 43.9%
[22]
  GI50: 16.6 µM
[22]; [25]
  CC50: > 100 µM
[22]; read-out: pTGI
  TGI: > 100 µM
[23]
  GI50: 0.603 µM
[23]; [25]
  CC50: > 100 µM
[23]; read-out: pTGI
  TGI: > 100 µM
[24]
  GI50: 25.1 µM
[24]; [25]
  CC50: > 100 µM
[24]; read-out: pTGI
  TGI: > 100 µM

From ChEMBL document CHEMBL1667760, “Synthesis and biological evaluation of 3,5-diaryl isoxazoline/isoxazole linked 2,3-dihydroquinazolinone hybrids as anticancer agents” (2011)
